Results gathered from unrelated publications.
Compare with care: the assays were run in different laboratories.

Cc1ccc2c(c1)C(=O)[C@]1(O)CCN(c3ccc4nc(C)ccc4c3)C1=N2 — concentration (mouse; plasma; subcutaneous; 10 mg/kg; 30 min): 2500 nM
CC(C)(C)S(=O)(=O)c1cc2c(Nc3ccc4scnc4c3)ncnc2cc1OCCOP(=O)(O)O — concentration (BALB/c mouse; plasma; oral; 10 mg/kg; 2 h): 145 ng/mL
NCc1cc2c(cc1F)C(=O)N(C1CCC(=O)NC1=O)C2 (stereo not shown) — concentration (male CD-1 mouse; plasma; intravenous; 1 mg/kg; 4 h): 2.8 ng/mL
CC(C)c1cc(C(=O)NCCN)c2cnn(C(C)C)c2n1 — concentration (female BALB/c mouse; plasma; intraperitoneal; 50 mg/kg; 30 min): 2430 ng/mL
OCc1nc2ccc(NCc3ccc(C(F)(F)F)cc3)cc2[nH]1 — concentration (male BALB/c mouse; brain; oral; 10 mg/kg; 6 h): 227 ng/g
CN(C)C(=O)c1cc2cnc(Nc3ccc(-c4ccc5c(=O)cc(N6CCOCC6)oc5c4)cc3)nc2n1C1CCCC1 — concentration (BALB/c mouse; brain; oral; 20 mg/kg; 24 h; single dose): 5.3 ng/g
O=C1CCC(N2Cc3cc(C4CCN(Cc5ccccc5)CC4)ccc3C2=O)C(=O)N1 (stereo not shown) — concentration (male CD-1 mouse; plasma; oral; 3 mg/kg; 1 h): 235 ng/mL
CC(C)n1ncc2c(C(=O)NCC3(C)CNC3)cc(C3CC3)nc21 — concentration (female BALB/c mouse; plasma; intraperitoneal; 50 mg/kg; 1 h): 2660 ng/mL
O=C1CCC(N2Cc3cc(CO)c(F)cc3C2=O)C(=O)N1 (stereo not shown) — concentration (male CD-1 mouse; plasma; intravenous; 1 mg/kg; 2 h): 8.1 ng/mL
CC1(C)NC(=O)N(c2ccc(F)c(S(C)(=O)=O)c2)C1=O — concentration (male Swiss mouse; plasma; oral; 100 mg/kg; 1 h): 31900 ng/mL
Cc1nc2ccc(OCc3ccc(C(F)(F)F)cc3)cc2[nH]1 — concentration (male BALB/c mouse; brain; oral; 10 mg/kg; 4 h): 2000 ng/g
Fc1ccc(Oc2ccc(Nc3ccc4ncc(OCC5CCNCC5)nc4c3)cc2)cc1 — concentration (SCID mouse; plasma; intraperitoneal; 50 mg/kg; 24 h): 1700 nM
CC1(C)NC(=O)N(c2ccc(F)c(Br)c2)C1=O — concentration (male Swiss mouse; plasma; oral; 100 mg/kg; 48 h): 1110 ng/mL
